Results taken from ChEMBL document CHEMBL1153096, “Properly substituted 1,4-dioxane nucleus favours the selective M3 muscarinic receptor activation” (Bioorg Med Chem, 2009).
Active and inactive are the calls of the source. No cut-off for these calls is given here.

Key:
[1] = target: T1, Muscarinic acetylcholine receptor M4 (Homo sapiens, UniProt P08173); test: Displacement of [3H]NMS from human muscarinic M4 receptor expressed in CHO cells by microplate scintillation counting; format: cell-based
T1 sequence (P08173 whole entry): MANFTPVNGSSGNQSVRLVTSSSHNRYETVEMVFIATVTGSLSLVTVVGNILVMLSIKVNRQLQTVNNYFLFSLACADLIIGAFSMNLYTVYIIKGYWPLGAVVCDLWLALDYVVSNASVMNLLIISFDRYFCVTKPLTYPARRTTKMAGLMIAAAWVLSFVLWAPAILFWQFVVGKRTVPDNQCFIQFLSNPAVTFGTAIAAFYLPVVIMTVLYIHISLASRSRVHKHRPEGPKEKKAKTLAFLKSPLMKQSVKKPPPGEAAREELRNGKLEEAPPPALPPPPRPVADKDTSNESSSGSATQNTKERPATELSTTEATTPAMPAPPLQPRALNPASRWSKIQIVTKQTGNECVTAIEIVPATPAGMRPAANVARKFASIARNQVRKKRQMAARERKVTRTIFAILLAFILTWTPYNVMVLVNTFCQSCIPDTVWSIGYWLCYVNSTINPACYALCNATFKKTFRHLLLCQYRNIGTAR

[2] = target: T2, Muscarinic acetylcholine receptor M2 (Homo sapiens, UniProt P08172); test: Displacement of [3H]NMS from human muscarinic M2 receptor expressed in CHO cells by microplate scintillation counting; format: cell-based
T2 sequence (P08172 whole entry): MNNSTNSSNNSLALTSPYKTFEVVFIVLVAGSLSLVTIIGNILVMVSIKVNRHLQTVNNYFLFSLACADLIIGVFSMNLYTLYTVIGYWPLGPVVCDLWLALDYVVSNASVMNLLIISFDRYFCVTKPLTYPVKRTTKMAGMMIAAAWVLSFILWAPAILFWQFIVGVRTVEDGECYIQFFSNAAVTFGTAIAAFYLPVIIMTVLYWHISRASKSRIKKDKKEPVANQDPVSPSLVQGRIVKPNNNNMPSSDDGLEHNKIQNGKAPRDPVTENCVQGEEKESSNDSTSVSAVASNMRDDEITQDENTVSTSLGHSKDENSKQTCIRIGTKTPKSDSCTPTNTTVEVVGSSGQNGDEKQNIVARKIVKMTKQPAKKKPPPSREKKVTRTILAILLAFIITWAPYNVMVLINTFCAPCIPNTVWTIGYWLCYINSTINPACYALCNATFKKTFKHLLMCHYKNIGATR

Oryctolagus cuniculus [3] = species on record: Oryctolagus cuniculus; test: Antagonist activity at muscarinic M1 receptor in New Zealand White rabbit vas deferens assessed as effect on muscle contraction up to 30 uM; format: functional, tissue-based
[4] = target: Muscarinic acetylcholine receptor M3 (Cavia porcellus) (UniProt Q8VH26); test: Intrinsic activity at muscarinic M3 receptor in guinea pig ileum assessed as inhibition of electrically-stimulated muscle contraction relative to bathanecol; format: tissue-based
Chain of Muscarinic acetylcholine receptor M3 (Cavia porcellus) (Q8VH26 1-587): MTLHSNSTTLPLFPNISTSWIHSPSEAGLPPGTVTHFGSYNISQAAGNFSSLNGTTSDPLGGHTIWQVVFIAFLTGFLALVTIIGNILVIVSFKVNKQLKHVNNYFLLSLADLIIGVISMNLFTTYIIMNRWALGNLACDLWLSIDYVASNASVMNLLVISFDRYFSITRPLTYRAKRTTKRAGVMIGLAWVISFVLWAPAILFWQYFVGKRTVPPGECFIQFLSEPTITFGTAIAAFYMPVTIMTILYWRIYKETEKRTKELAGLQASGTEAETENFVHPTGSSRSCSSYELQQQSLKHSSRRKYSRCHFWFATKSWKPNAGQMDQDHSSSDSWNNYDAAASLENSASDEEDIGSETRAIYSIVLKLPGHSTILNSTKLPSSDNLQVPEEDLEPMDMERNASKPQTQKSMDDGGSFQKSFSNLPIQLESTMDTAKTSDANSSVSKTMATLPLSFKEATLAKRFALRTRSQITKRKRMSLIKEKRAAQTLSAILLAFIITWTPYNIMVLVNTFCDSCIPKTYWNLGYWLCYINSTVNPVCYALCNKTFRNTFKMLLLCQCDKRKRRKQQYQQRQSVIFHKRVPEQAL
Outline: (§1)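 Male guinea pig (250-350 g, fasted 24 h) ileal segments 2-3 cm, 1.0 g tension, 37 °C, Krebs-Henseleit with carbogen; 45 min equilibration, isometric contractions. Cumulative agonist concentration-response curves; pD2 by linear regression; intrinsic activity relative to bethanechol maximum; means ± SEM of four to six experiments.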

[5] = target: T3, Muscarinic acetylcholine receptor M5 (Homo sapiens, UniProt P08912); test: Displacement of [3H]NMS from human muscarinic M5 receptor expressed in CHO cells by microplate scintillation counting; format: cell-based
T3 sequence (P08912 whole entry): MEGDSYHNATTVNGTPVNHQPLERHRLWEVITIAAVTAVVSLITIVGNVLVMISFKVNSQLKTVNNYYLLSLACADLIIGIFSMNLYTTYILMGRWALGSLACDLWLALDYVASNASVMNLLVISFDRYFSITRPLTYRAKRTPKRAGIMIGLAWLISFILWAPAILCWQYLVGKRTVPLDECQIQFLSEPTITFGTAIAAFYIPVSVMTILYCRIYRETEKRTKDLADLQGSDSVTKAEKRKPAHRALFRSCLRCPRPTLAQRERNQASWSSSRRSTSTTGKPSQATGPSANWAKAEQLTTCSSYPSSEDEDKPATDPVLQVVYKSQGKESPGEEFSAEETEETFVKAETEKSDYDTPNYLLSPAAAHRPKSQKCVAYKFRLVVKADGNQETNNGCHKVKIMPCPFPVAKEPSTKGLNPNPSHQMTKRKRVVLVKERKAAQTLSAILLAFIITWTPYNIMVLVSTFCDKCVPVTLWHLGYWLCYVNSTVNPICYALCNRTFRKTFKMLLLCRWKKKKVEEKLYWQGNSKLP

[6] = target: Muscarinic acetylcholine receptor M3 (Cavia porcellus) (UniProt Q8VH26); test: Agonist activity at muscarinic M3 receptor in guinea pig ileum assessed as inhibition of electrically-stimulated muscle contraction; format: functional, tissue-based; outline: as §1
[7] = target: T4, Muscarinic acetylcholine receptor M1 (Homo sapiens, UniProt P11229); test: Displacement of [3H]NMS from human muscarinic M1 receptor expressed in CHO cells by microplate scintillation counting; format: cell-based
T4 sequence (P11229 whole entry): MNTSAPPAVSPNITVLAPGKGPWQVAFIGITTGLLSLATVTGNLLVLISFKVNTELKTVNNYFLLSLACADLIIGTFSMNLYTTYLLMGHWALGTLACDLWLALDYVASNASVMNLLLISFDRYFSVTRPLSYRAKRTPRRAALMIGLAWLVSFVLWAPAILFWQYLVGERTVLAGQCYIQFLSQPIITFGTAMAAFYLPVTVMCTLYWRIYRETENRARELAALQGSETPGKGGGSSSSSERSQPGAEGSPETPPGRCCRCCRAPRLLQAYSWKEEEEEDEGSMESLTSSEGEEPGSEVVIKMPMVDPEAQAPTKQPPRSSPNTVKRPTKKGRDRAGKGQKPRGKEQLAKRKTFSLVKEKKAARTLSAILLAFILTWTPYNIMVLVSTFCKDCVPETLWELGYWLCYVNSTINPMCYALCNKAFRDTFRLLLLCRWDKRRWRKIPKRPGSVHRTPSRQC

[8] = Antagonist activity at muscarinic M4 receptor in guinea pig lung assessed as effect on muscle contraction; format: functional, Cavia porcellus
Oryctolagus cuniculus [9] = species on record: Oryctolagus cuniculus; test: Agonist activity at muscarinic M1 receptor in New Zealand White rabbit vas deferens assessed as inhibition of electrically-stimulated muscle contraction; format: functional
Outline: (§2)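 Prostatic portion of male-free-listed New Zealand white rabbit (3.0-3.5 kg, fasted 24 h) vas deferens in modified Krebs, 31 °C, 95% O2-5% CO2; 45 min stabilisation, field stimulation 2 Hz, 5 ms, 5 V; isometric recording. Cumulative concentration-response curves; pD2 by linear regression; intrinsic activity as fraction of McN-A-343 maximum; means ± SEM of four to six experiments.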

Cavia porcellus [10] = species on record: Cavia porcellus; test: Intrinsic activity at muscarinic M4 receptor in guinea pig lung assessed as inhibition of electrically-stimulated muscle contraction relative to bathanecol
Outline: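 Male guinea pig peripheral lung strips (15 × 2 × 2 mm) from lower lobe, 0.3 g resting tension, 37 °C, Krebs-Henseleit with carbogen; 45 min equilibration, isometric contractions. Cumulative agonist concentration-response curves; pD2 by linear regression; intrinsic activity relative to bethanechol maximum; means ± SEM of four to six experiments.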

[11] = target: Muscarinic acetylcholine receptor M3 (Homo sapiens, UniProt P20309); test: Displacement of [3H]NMS from human muscarinic M3 receptor expressed in CHO cells by microplate scintillation counting; format: cell-based
Chain of Muscarinic acetylcholine receptor M3 (P20309 whole entry): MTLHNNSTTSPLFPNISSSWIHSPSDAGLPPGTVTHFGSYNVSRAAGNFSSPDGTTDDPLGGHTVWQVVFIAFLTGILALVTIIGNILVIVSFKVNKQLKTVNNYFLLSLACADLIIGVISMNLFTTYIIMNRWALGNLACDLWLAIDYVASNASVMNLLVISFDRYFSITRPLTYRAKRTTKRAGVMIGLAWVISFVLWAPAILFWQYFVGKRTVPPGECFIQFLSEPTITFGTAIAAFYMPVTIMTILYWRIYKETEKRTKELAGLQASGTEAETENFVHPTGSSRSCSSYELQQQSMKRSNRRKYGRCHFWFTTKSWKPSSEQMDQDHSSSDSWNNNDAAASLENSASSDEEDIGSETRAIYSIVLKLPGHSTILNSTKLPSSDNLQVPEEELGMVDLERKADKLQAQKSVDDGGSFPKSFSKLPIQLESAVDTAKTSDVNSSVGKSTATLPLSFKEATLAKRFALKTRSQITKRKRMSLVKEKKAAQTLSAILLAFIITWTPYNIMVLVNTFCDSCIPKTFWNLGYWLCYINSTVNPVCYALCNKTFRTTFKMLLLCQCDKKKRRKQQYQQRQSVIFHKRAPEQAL

[12] = Agonist activity at muscarinic M2 receptor in guinea pig atrium assessed as inhibition of electrically-stimulated muscle contraction; format: functional, Cavia porcellus, Cardiac atrium
Cavia porcellus [13] = species on record: Cavia porcellus; test: Intrinsic activity at muscarinic M2 receptor in guinea pig atrium assessed as inhibition of electrically-stimulated muscle contraction relative to bathanecol; format: tissue-based; conditions: Cardiac atrium
[14] = Selectivity ratio of pD2 for guinea pig muscarinic M3 receptor to pD2 for rabbit M1 receptor
[15] = Agonist activity at muscarinic M4 receptor in guinea pig lung assessed as inhibition of electrically-stimulated muscle contraction; format: functional, Cavia porcellus
Cavia porcellus [16] = species on record: Cavia porcellus; test: Selectivity ratio of pD2 for guinea pig muscarinic M3 receptor to pD2 for guinea pig muscarinic M2 receptor
Cavia porcellus [17] = species on record: Cavia porcellus; test: Selectivity ratio of pD2 for guinea pig muscarinic M3 receptor to pD2 for guinea pig muscarinic M4 receptor
Oryctolagus cuniculus [18] = species on record: Oryctolagus cuniculus; test: Intrinsic activity at muscarinic M1 receptor in New Zealand White rabbit vas deferens assessed as inhibition of electrically-stimulated muscle contraction relative to McN-A-343; format: tissue-based; outline: as §2
Cavia porcellus [19] = species on record: Cavia porcellus; test: Antagonist activity at muscarinic M4 receptor in guinea pig lung assessed as effect on muscle contraction up to 10 uM; format: functional
[20] = Antagonist activity at muscarinic M1 receptor in New Zealand White rabbit vas deferens assessed as effect on muscle contraction; format: functional, Oryctolagus cuniculus

| Compound | Ki [1] [µM] | Ki [2] [µM] | pKb (Oryctolagus cuniculus [3]) | Intrinsic activity [4] | Ki [5] [µM] | pD2 [6] | Ki [7] [µM] | pKb [8] | pD2 (Oryctolagus cuniculus [9]) | Intrinsic activity (Cavia porcellus [10]) | Ki [11] [µM] | pD2 [12] | Intrinsic activity (Cavia porcellus [13]) | Selectivity ratio [14] | pD2 [15] | Selectivity ratio (Cavia porcellus [16]) | Selectivity ratio (Cavia porcellus [17]) | Intrinsic activity (Oryctolagus cuniculus [18]) | pKb (Cavia porcellus [19]) | pKb [20] |
| --- | --- | --- | --- | --- | --- | --- | --- | --- | --- | --- | --- | --- | --- | --- | --- | --- | --- | --- | --- | --- |
| C[C@H]1OC[C@@H](C[N+](C)(C)C)OC1(C)C.[I-] (relative stereo) | 25.7 | 27.5 | inactive | 0.47 | 32.4 | 5.25 | 20 | 5.15 | inactive | 0 | 16.2 |  |  |  |  |  |  |  |  |  |
| CC1(C)COC[C@@H](C[N+](C)(C)C)O1.[I-] | 44.7 | 18.2 | inactive | 1.16 | 28.2 | 6.94 | 47.9 |  | inactive | 0.18 | 21.4 | 5.03 | 0.73 | > 275 | 4.85 | 81 | 123 |  |  |  |
| C[C@@H]1O[C@H](C[N+](C)(C)C)COC1(C)C.[I-] (relative stereo) | 57.5 | 60.3 |  | 0.47 | 52.5 | 5.12 | 67.6 |  |  |  | 32.4 | 4.92 | 0.33 |  |  |  |  | 0 | inactive | 4.61 |
